ChEMBL document CHEMBL1138558, “Synthesis of some new 1,2,4-triazoles, their Mannich and Schiff bases and evaluation of their antimicrobial activities” (2009)
Calls of active or inactive are those of the source. No cut-off for these calls is given here.

How the values were obtained:
Type in all cases: functional
Escherichia coli = experiment: Antimicrobial activity against Escherichia coli ATCC 25922 at 10 mg/mL after 18 hrs by agar-well diffusion method; conditions: for zone of inhibition at 10000 µg/mL: ATCC 25922, 18 h, read-out: IZ
In short: (§1)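 Agar-well diffusion: each bacterium suspended in Mueller Hinton broth at about 10⁶ cfu/mL, flood-inoculated onto Mueller Hinton agar and dried. 5-mm wells were cut with a sterile cork-borer and filled with the test solution. Plates were incubated 18 h at 35 °C. The read-out was the diameter of the inhibition zone.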

[1] = system: Yersinia pseudotuberculosis; experiment: Antimicrobial activity against Yersinia pseudotuberculosis ATCC 911 at 10 mg/mL after 18 hrs by agar-well diffusion method; conditions: for zone of inhibition at 10000 µg/mL: ATCC 911, 18 h, read-out: IZ
In short: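 Bacteria suspended in Mueller Hinton broth at about 10⁶ cfu/mL, flood-inoculated onto Mueller Hinton agar and dried. Test substance placed into 5-mm wells bored with a sterile cork-borer. Incubation 18 h at 35 °C, then the inhibition zone around each well measured.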

Pseudomonas aeruginosa = experiment: Antimicrobial activity against Pseudomonas aeruginosa ATCC 27853 at 10 mg/mL after 18 hrs by agar-well diffusion method; conditions: for zone of inhibition at 10000 µg/mL: ATCC 27853, 18 h, read-out: IZ; in short: as §1
Enterococcus faecalis = experiment: Antimicrobial activity against Enterococcus faecalis ATCC 29212 at 10 mg/mL after 18 hrs by agar-well diffusion method; conditions: for zone of inhibition at 10000 µg/mL: ATCC 29212, 18 h, read-out: IZ; in short: as §1
Staphylococcus aureus = experiment: Antimicrobial activity against Staphylococcus aureus ATCC 25923 at 10 mg/mL after 18 hrs by agar-well diffusion method; conditions: for zone of inhibition at 10000 µg/mL: ATCC 25923, 18 h, read-out: IZ; in short: as §1
Bacillus cereus = experiment: Antimicrobial activity against Bacillus cereus 702 Roma at 10 mg/mL after 18 hrs by agar-well diffusion method; conditions: for zone of inhibition at 10000 µg/mL: read-out: IZ; in short: as §1
Candida tropicalis = experiment: Antimicrobial activity against Candida tropicalis ATCC 13803 at 10 mg/mL after 18 hrs by agar-well diffusion method; conditions: for zone of inhibition at 10000 µg/mL: ATCC 13803, 18 h, read-out: IZ
In short: (§2)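 Candida cultures were suspended in Mueller Hinton broth at about 10⁶ cfu/mL, flood-inoculated onto Sabouraud dextrose agar and dried. Test solution was loaded into 5-mm wells bored in the agar. Plates were incubated 18 h at 35 °C, and activity was scored as the inhibition zone around each well.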

Candida albicans = experiment: Antimicrobial activity against Candida albicans ATCC 60193 at 10 mg/mL after 18 hrs by agar-well diffusion method; conditions: for zone of inhibition at 10000 µg/mL: ATCC 60193, 18 h, read-out: IZ; in short: as §2

Row | SMILES | zone of inhibition at 10000 µg/mL (Escherichia coli) | zone of inhibition at 10000 µg/mL [1] | zone of inhibition at 10000 µg/mL (Pseudomonas aeruginosa) | zone of inhibition at 10000 µg/mL (Enterococcus faecalis) | zone of inhibition at 10000 µg/mL (Staphylococcus aureus) | zone of inhibition at 10000 µg/mL (Bacillus cereus) | inhibition zone (IZ) (Candida tropicalis) | inhibition zone (IZ) (Candida albicans) | inhibition zone (IZ) (Escherichia coli) | inhibition zone (IZ) [1] | inhibition zone (IZ) (Pseudomonas aeruginosa) | inhibition zone (IZ) (Enterococcus faecalis) | inhibition zone (IZ) (Staphylococcus aureus) | inhibition zone (IZ) (Bacillus cereus) | zone of inhibition at 10000 µg/mL (Candida tropicalis) | zone of inhibition at 10000 µg/mL (Candida albicans)
1 | CN1CCN(Cn2nc(-c3ccncc3)n(-c3ccccc3)c2=S)CC1 | 24 mm | 24 mm | 30 mm | 28 mm | 24 mm | 23 mm | inactive | inactive |  |  |  |  |  |  |  | 
2 | O=C(CSc1nnc(-c2ccncc2)n1-c1ccccc1)N/N=C/c1ccccc1O | 30 mm | 30 mm | 30 mm | 30 mm | 25 mm | 25 mm | inactive | inactive |  |  |  |  |  |  |  | 
3 | O=C(CSc1nnc(-c2ccncc2)n1-c1ccccc1)N/N=C/c1c(Cl)cccc1Cl |  |  |  |  |  |  | inactive | inactive | inactive | inactive | inactive | inactive | inactive | inactive |  | 
4 | CC(C)CSc1nnc(-c2ccncc2)n1-c1ccccc1 | 25 mm | 30 mm | 30 mm | 30 mm | 25 mm | 30 mm |  |  |  |  |  |  |  |  | 8 mm | 8 mm
5 | S=c1n(CN2CCN(Cn3nc(-c4ccncc4)n(-c4ccccc4)c3=S)CC2)nc(-c2ccncc2)n1-c1ccccc1 |  |  |  |  |  |  | inactive | inactive | inactive | inactive | inactive | inactive | inactive | inactive |  | 
6 | O=C(CSc1nnc(-c2ccncc2)n1-c1ccccc1)N/N=C/c1ccc(F)cc1 | 30 mm | 25 mm | 38 mm | 30 mm | 30 mm | 23 mm | inactive | inactive |  |  |  |  |  |  |  | 
7 | Cc1ccc(Nc2nnc(CSc3nnc(-c4ccncc4)n3-c3ccccc3)s2)cc1 | 31 mm | 22 mm | 35 mm | 20 mm | 25 mm | 20 mm | inactive | inactive |  |  |  |  |  |  |  | 
8 | O=C(CSc1nnc(-c2ccncc2)n1-c1ccccc1)N/N=C/c1ccc(O)c(O)c1 |  |  |  |  |  |  | inactive | inactive | inactive | inactive | inactive | inactive | inactive | inactive |  | 
9 | O=C(CSc1nnc(-c2ccncc2)n1-c1ccccc1)N/N=C/c1ccccn1 | 42 mm | 30 mm | 40 mm | 20 mm | 24 mm | 20 mm | inactive | inactive |  |  |  |  |  |  |  | 
10 | Sc1nnc(CSc2nnc(-c3ccncc3)n2-c2ccccc2)o1 |  |  |  |  | 8 mm | 6 mm |  |  | inactive | inactive | inactive | inactive |  |  | 6 mm | 6 mm
11 | Cc1ccc(-n2c(S)nnc2CSc2nnc(-c3ccncc3)n2-c2ccccc2)cc1 |  |  |  | 15 mm |  | 6 mm | inactive | inactive | inactive | inactive | inactive |  | inactive |  |  | 
12 | Cc1ccc(-n2c(CSc3nnc(-c4ccncc4)n3-c3ccccc3)nn(CN3CCN(C)CC3)c2=S)cc1 |  |  |  |  |  |  | inactive | inactive | inactive | inactive | inactive | inactive | inactive | inactive |  | 
13 | Cc1ccc(NC(=S)NNC(=O)CSc2nnc(-c3ccncc3)n2-c2ccccc2)cc1 |  |  |  |  |  |  |  |  | inactive | inactive | inactive | inactive | inactive | inactive | 7 mm | 7 mm
14 | O=C(CSc1nnc(-c2ccncc2)n1-c1ccccc1)N/N=C/c1ccncc1 |  |  |  |  |  |  | inactive | inactive | inactive | inactive | inactive | inactive | inactive | inactive |  | 
15 | O=C(CSc1nnc(-c2ccncc2)n1-c1ccccc1)N/N=C/c1cccnc1 | 8 mm | 7 mm |  |  |  |  | inactive | inactive |  |  | inactive | inactive | inactive | inactive |  | 
16 | S=c1n(CNCCN2CCOCC2)nc(-c2ccncc2)n1-c1ccccc1 | 20 mm | 22 mm | 14 mm | 16 mm | 21 mm | 15 mm | inactive | inactive |  |  |  |  |  |  |  | 
17 | COc1ccc(/C=N/NC(=O)CSc2nnc(-c3ccncc3)n2-c2ccccc2)cc1 | 24 mm | 30 mm | 30 mm | 28 mm | 28 mm | 25 mm | inactive | inactive |  |  |  |  |  |  |  | 
18 | S=c1oc(CSc2nnc(-c3ccncc3)n2-c2ccccc2)nn1CNCCN1CCOCC1 | 6 mm |  |  |  |  |  | inactive | inactive |  | inactive | inactive | inactive | inactive | inactive |  | 
19 | CSc1nnc(-c2ccncc2)n1-c1ccccc1 | 30 mm | 30 mm | 30 mm | 30 mm | 25 mm | 30 mm |  |  |  |  |  |  |  |  | 9 mm | 9 mm
